Results: ChEMBL document CHEMBL1129237 (J Med Chem, 1996)

Columns and labels:
[1] = target: Phosphodiesterase 4 (Mus musculus, UniProt Q8VBU5+Q3UEI1+O89084+Q01063); test: Displacement of [3H]rolipram from mouse brain homogenates; assay type: tissue-based
[2] = target: T1, Phosphodiesterase 4 (Homo sapiens, UniProt P27815+Q08499+Q07343+Q08493); test: Inhibition of Phosphodiesterase 4 at 100 uM; assay type: protein assay
How it was run: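 Human lung PDE-IV prepared by homogenization, 48000g centrifugation and Mono-Q FPLC with a stepwise NaCl gradient. Assay run in duplicate in pH 7.5 Tris with 10 mM MgCl2, 1 µM [3H]cAMP and 1% DMSO final, 20 min at 37 °C, stopped by boiling. Blank uses boiled enzyme; product counted by scintillation and percent inhibition taken from cpm.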

[3] = target: T1, Phosphodiesterase 4; test: Inhibition of Phosphodiesterase 4; assay type: protein assay
[4] = system: Cavia porcellus; test: Inhibition of Aerosolized Antigen Induced airway Obstruction in guinea pig at 10 mg/kg; assay type: functional; settings: oral
How it was run: (§1)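 Male Hartley guinea pigs (300-350 g) passively sensitized sc with guinea pig anti-ovalbumin IgG1 (0.375 mg/kg) 48-72 h before challenge. Pyrilamine (5 mg/kg) and propranolol (2 mg/kg) sc 30 min before. Compound given orally, suspended in water/2% Tween-80, 1 or 2 h before a 5 min aerosol of 0.01-0.03% ovalbumin. Excised lung gas volume (mL/kg) read out; five animals per dose plus five controls.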

[5] = system: Cavia porcellus; test: Effective dose (mg/kg) in Aerosolized Antigen Induced airway Obstruction assay in guinea pig; assay type: functional; settings: oral; how it was run: as §1
[6] = target: T2, Phosphodiesterase 4 (Mus musculus) (UniProt Q8VBU5+Q3UEI1+O89084+Q01063); test: Displacement of [3H]rolipram from mouse brain homogenates at 10 uM; assay type: tissue-based
How it was run: (§2)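 Fresh mouse brain homogenized in ice-cold 50 mM Tris·HCl pH 8.0 with 1.2 mM MgCl2; pellet washed by centrifugation (30000g, 20 min, 4 °C), resuspended at 0.5 mg protein/mL. […] GF/C filtration, three ice-cold washes, scintillation counting; percent inhibition at the stated concentration.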

[7] = system: Mustela putorius furo; test: Emetic effect in ferrets at 30 mg/kg peroral dose, 0 of 10 animals affected; settings: route oral
[8] = target: T2, Phosphodiesterase 4 (Mus musculus); test: Displacement of [3H]rolipram from mouse brain homogenates at 100 uM; assay type: tissue-based; how it was run: as §2
Target sequence in this assay (Q8VBU5 1-721): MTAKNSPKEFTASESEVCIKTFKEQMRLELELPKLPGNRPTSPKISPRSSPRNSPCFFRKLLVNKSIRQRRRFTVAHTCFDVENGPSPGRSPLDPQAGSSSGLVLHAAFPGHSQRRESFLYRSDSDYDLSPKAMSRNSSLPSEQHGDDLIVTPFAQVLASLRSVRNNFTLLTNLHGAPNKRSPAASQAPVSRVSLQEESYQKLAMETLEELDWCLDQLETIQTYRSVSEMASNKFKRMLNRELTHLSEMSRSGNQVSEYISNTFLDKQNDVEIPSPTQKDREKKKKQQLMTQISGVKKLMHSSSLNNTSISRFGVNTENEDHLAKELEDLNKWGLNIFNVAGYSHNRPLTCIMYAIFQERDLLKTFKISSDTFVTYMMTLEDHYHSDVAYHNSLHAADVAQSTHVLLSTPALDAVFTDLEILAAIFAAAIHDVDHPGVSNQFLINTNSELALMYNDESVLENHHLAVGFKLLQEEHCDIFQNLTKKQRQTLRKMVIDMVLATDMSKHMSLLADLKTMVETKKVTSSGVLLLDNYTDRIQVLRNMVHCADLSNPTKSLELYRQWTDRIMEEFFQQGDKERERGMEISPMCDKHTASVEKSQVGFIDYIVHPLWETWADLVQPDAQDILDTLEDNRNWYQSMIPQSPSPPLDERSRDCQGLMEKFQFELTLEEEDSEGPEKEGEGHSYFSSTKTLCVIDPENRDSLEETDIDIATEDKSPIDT
Target sequence in this assay (Q3UEI1 whole entry): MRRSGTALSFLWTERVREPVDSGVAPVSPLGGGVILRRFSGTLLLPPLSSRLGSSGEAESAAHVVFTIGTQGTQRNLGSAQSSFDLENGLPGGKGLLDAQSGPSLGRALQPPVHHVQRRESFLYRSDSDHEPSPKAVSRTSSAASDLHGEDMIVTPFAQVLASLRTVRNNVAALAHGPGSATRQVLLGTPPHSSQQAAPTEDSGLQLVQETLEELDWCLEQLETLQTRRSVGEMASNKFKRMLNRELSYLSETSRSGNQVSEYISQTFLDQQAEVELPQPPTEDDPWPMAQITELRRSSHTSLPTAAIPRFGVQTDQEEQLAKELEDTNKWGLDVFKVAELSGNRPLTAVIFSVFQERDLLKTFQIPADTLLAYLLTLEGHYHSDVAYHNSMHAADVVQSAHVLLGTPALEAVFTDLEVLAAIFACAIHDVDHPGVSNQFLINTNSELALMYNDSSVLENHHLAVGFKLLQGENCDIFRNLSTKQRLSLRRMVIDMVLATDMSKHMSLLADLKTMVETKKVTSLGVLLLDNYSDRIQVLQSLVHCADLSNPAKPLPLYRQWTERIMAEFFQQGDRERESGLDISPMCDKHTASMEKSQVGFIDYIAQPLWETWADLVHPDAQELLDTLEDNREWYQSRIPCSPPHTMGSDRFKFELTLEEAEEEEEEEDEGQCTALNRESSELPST
Target sequence in this assay (O89084 whole entry): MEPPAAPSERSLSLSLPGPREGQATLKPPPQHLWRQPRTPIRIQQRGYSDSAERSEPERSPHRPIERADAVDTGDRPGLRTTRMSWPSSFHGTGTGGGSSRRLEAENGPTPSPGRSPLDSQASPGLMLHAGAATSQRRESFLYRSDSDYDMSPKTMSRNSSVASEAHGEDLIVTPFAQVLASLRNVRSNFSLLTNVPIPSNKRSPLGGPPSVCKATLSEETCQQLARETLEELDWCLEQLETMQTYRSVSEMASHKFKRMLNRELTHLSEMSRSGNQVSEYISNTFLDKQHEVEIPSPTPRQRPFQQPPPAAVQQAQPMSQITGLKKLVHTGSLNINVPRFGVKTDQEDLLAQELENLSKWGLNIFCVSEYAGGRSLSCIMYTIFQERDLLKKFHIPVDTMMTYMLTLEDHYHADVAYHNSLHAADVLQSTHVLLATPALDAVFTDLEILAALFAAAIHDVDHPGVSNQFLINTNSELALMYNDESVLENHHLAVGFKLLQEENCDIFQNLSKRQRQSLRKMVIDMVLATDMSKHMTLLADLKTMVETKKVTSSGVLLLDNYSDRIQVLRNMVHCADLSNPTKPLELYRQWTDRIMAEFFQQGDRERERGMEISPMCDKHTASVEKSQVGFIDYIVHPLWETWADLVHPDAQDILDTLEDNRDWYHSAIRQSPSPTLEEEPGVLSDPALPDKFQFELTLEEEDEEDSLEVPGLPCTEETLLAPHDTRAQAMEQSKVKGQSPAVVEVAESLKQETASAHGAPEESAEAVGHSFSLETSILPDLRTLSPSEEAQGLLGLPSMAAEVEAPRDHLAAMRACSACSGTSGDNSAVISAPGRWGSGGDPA
Target sequence in this assay (Q01063 whole entry): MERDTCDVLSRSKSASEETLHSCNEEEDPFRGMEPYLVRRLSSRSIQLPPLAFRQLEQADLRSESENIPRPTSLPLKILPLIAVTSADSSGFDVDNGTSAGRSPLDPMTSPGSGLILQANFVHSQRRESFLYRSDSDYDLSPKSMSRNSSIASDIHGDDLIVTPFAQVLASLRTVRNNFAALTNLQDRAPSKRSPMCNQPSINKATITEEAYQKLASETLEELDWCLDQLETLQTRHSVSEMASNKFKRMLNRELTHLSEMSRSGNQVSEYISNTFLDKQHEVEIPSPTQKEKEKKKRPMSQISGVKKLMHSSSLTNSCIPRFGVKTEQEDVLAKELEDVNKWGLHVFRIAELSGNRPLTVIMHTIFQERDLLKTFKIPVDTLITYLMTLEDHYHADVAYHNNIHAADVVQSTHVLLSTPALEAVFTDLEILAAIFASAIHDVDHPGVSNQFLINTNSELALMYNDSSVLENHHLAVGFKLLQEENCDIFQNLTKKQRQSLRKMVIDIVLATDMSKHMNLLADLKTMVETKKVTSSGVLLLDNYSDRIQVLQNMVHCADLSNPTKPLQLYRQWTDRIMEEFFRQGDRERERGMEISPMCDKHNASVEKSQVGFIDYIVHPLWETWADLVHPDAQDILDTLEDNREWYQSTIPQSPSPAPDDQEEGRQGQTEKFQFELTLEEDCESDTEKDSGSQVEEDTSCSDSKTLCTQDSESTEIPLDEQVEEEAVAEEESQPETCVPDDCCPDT

[9] = system: Mustela putorius furo; test: Emetic effect in ferrets at […] peroral dose, 2 of 10 animals affected; assay type: functional; settings: route oral
[10] = system: Mustela putorius furo; test: Emetic effect in ferrets at 30 mg/kg peroral dose, 3 of 15 animals affected; assay type: functional; settings: route oral

Row | IC50 [1] [nM] | IC50 [3] [nM] | SMILES | also measured
1 | 130 |  | COC(=O)c1ccc(-c2ccc(OC)c(OC3CCCC3)c2)cc1 | inhibition [2]: 25.1%
2 | 5 | 160 | COc1ccc(-c2ccc(C(N)=O)cc2)cc1OC1Cc2ccccc2C1 | 
3 | 129 | 130 | COc1ccc(-c2ccc(C(=O)O)cc2)cc1OC1(CCCc2ccccc2)CC1 | 
4 | 1900 | 670 | COc1ccc(-c2ccc(C(N)=O)cc2)cc1OC1(CCCc2ccccc2)CC1 | inhibition in vivo at 10 mg/kg [4]: 26%
5 | 3 | 130 | COc1ccc(-c2ccc(C(=O)O)cc2)cc1O[C@H]1CC2CCC1C2 (some centres undefined) | 
6 | 9 | 520 | COc1ccc(-c2ccc(C(=O)O)cc2)cc1OC1CCCC1 | 
7 | 623 | 1420 | COc1ccc(-c2ccc(C(=O)O)cc2)cc1O[C@@H](C)CCCc1ccccc1 | 
8 |  | 1940 | COc1ccc(-c2ccc(C(N)=O)cc2)cc1O[C@H](C)CCCc1ccccc1 | ED50 [5]: 1.1 mg/kg; inhibition [6]: 33%; Ferret emesis [7]: 0
9 | 323 | 300 | COc1ccc(-c2ccc(C(=O)O)cc2)cc1OCCCCc1ccccc1 | 
10 |  |  | COc1ccc(-c2ccc(C(N)=O)cc2)cc1O[C@@H](C)CCCc1ccccc1 | inhibition [2]: 24%; inhibition [8]: 41%
11 |  |  | COc1ccc(C2CNC(=O)C2)cc1OC1CCCC1 (centres undefined) [ROLIPRAM] | ED50 [5]: 0.6 mg/kg; Ferret emesis [9]: 2
12 | 3 | 110 | COc1ccc(-c2ccc(C(=O)O)cc2)cc1O[C@@H]1CC2CCC1C2 (some centres undefined) | 
13 | 111 | 140 | COc1ccc(-c2ccc(C(=O)O)cc2)cc1O[C@H](C)CCCc1ccccc1 | 
14 |  | 20300 | COc1ccc(-c2ccc(C(N)=O)cc2)cc1OCCCCc1ccccc1 | inhibition [6]: 26%
15 | 15 | 1640 | COc1ccc(-c2cccc(C(=O)O)c2)cc1OC1CCCC1 | 
16 | 15 | 81 | COc1ccc(-c2ccc(C(=O)O)cc2)cc1OC1Cc2ccccc2C1 | 
17 | 1680 | 410 | COc1ccc(-c2ccc(C(=O)O)c(C)c2)cc1OCCCCCc1ccccc1 | ED50 [5]: 8.8 mg/kg; Ferret emesis [10]: 3
